Measured values from different studies.
Protocols differ between the studies behind these lines.
Action: inhibitor
HDAC4: Histone deacetylase 4 (HDAC4, Homo sapiens, UniProt P56524)
SLCO1B3 M233I: Solute carrier organic anion transporter family member 1B3 (SLCO1B3, Homo sapiens, UniProt Q9NPD5, M233I)
P4HB: Protein disulfide-isomerase (P4HB, Homo sapiens, UniProt P07237)
VCP: Transitional endoplasmic reticulum ATPase (VCP, Homo sapiens, UniProt P55072)
BLK: Tyrosine-protein kinase Blk (BLK, Homo sapiens, UniProt P51451)
SLCO1B3: Solute carrier organic anion transporter family member 1B3 (SLCO1B3, Homo sapiens, UniProt Q9NPD5)

Compound	target	test	setting	IC50 [nM]
COc1ccc(N(Cc2csc(-c3ccc(C)cc3)n2)C(=O)CCCCCC(=O)NO)cc1	HDAC4	enzyme activity		> 10000
CC(=O)O[C@H]1C(=O)[C@@]2(C)[C@H]([C@H](OC(=O)c3ccccc3)[C@]3(O)C[C@H](OC(=O)[C@H](O)[C@@H](NC(=O)c4ccccc4)c4ccccc4)C(C)=C1C3(C)C)[C@]1(OC(C)=O)CO[C@@H]1C[C@@H]2O	SLCO1B3 M233I	transporter uptake, radiometric	2 min	> 100000
O=C(OC[C@H]1O[C@@H](OC(=O)c2cc(O)c(O)c(O)c2)[C@H](OC(=O)c2cc(O)c(O)c(O)c2)[C@@H](OC(=O)c2cc(O)c(O)c(O)c2)[C@@H]1OC(=O)c1cc(O)c(O)c(O)c1)c1cc(O)c(O)c(O)c1	P4HB	enzyme activity, fluorescence		2900
CONC(=O)Cc1c(C)n(-c2nc3c(c(NCc4ccccc4)n2)CCCN3)c2ccccc12	VCP	enzyme activity, ADP detection		177
O=c1c(O)cc([C@H]2Oc3cc(O)cc(O)c3C[C@H]2O)cc2c([C@H]3Oc4cc(O)cc(O)c4C[C@H]3O)cc(O)c(O)c12	P4HB	enzyme activity, fluorescence		> 500000
Clc1ccc(Nc2ccncc2)cc1Cl	G/T mismatch-specific thymine DNA glycosylase (TDG, Homo sapiens, UniProt Q13569)	enzyme activity		> 99000
CC#CC(=O)N[C@H]1CCCN(c2c(F)cc(C(N)=O)c3[nH]c(C)c(C)c23)C1	BLK	enzyme activity		6.92
N=C(N)c1ccc(OCCCCCOc2ccc(C(=N)N)cc2)cc1	Coagulation factor XIII A chain (F13A1, Homo sapiens, UniProt P00488)	enzyme activity, fluorescence		> 50000
CCc1oc2cc(F)ccc2c1C(=O)c1cc(Br)c(O)c(Br)c1	Solute carrier family 2, facilitated glucose transporter member 9 (SLC2A9, Homo sapiens, UniProt Q9NRM0)	transporter uptake	oocytes	30400
CC1(C)NC(=O)N(c2ccc([N+](=O)[O-])c(C(F)(F)F)c2)C1=O	Aldo-keto reductase family 1 member C3 (AKR1C3, Homo sapiens, UniProt P42330)	enzyme activity		5000
Cc1cc2c(C(N)=O)cccc2n1-c1nc2c(c(NCc3ccccc3O)n1)CCCN2	VCP	enzyme activity, ADP detection		53
NC/C(=C\F)COc1cccc(Cn2c(=S)[nH]c(=O)c3[nH]cnc32)c1	Lactoperoxidase (LPO, Bos taurus, UniProt P80025)	enzyme activity		7500
CONC(=O)c1c(C)n(-c2nc3c(c(NCc4ccccc4)n2)CCCN3)c2ccccc12	VCP	enzyme activity, ADP detection		1640
CCc1oc2ccccc2c1C(=O)c1cc(Br)c(O)c(Br)c1	SLCO1B3	transporter uptake, radiometric	oocytes	25300
CN(Cc1cnc2nc(N)nc(N)c2n1)c1ccc(C(=O)N[C@@H](CCC(=O)O)C(=O)O)cc1	Solute carrier organic anion transporter family member 1B3 (SLCO1B3, Homo sapiens, UniProt Q9NPD5, S112A)	transporter uptake, radiometric	2 min	> 100000
Cc1c(C(N)=O)c2ccccc2n1-c1nc2c(c(NCc3ccccc3)n1)CCCN2	VCP	enzyme activity, ADP detection		393
CCN(CCO)CCCC(C)Nc1ccnc2cc(Cl)ccc12 (centres unmarked)	Procathepsin L (CTSL, Homo sapiens, UniProt P07711)	enzyme activity, fluorescence		234000
O=C(NO)c1ccc(Cn2cnc3c(Nc4cccc([N+](=O)[O-])c4)ncnc32)cc1	HDAC4	enzyme activity		531
COc1cccc2c1C(=O)c1c(O)c3c(c(O)c1C2=O)C[C@@](O)(C(=O)CO)C[C@@H]3O[C@H]1C[C@H](N)[C@H](O)[C@H](C)O1	SLCO1B3 M233I	transporter uptake, radiometric	2 min	> 100000
COc1ccc(N(Cc2csc(-c3ccc(Br)cc3)n2)C(=O)CCCCCC(=O)NO)cc1	HDAC4	enzyme activity		> 10000
CC#CC(=O)N1CCC[C@H]1c1nc(-c2ccc(C(=O)Nc3ccccn3)cc2)c2c(N)nccn12	BLK	enzyme activity		4220
CC(C)n1c(/C=C/C(O)CC(O)CC(=O)O)c(-c2ccc(F)cc2)c2ccccc21 (centres unmarked)	SLCO1B3	transporter uptake, radiometric	2 min	109
Cc1cc2c(C(=O)O)cccc2n1-c1nc2c(c(NCc3ccccc3)n1)CCCN2	VCP	enzyme activity, ADP detection		32
CC(C)(/C=C(\C#N)C(=O)N1CCC[C@@H](n2nc(-c3ccc(Oc4ccccc4)cc3F)c3c(N)ncnc32)C1)N1CCN(C2COC2)CC1	BLK	enzyme activity		0.376
O=C(O[C@@H]1[C@@H](O)[C@H](Oc2cc(O)c3c(c2)O[C@H](c2ccccc2)CC3=O)O[C@@H]2COC(=O)c3cc(O)c(O)c(O)c3-c3c(cc(O)c(O)c3O)C(=O)O[C@@H]12)c1cc(O)c(O)c(O)c1	P4HB	enzyme activity, fluorescence		1500
Cc1cc2c(C(N)=O)cccc2n1-c1nc2c(c(NCc3cccnc3)n1)CCCN2	VCP	enzyme activity, ADP detection		115
